Laboratory results as given in ChEMBL document CHEMBL1148541, “Biological evaluation of 1-alkyl-3-phenylthioureas as orally active HDL-elevating agents” (Bioorg Med Chem Lett, 2006).

Legend:
Type in all cases: functional
Rattus norvegicus [1] = experiment: Increase of Apolipoprotein A-I level in cholesterol-fed male rats at 82 mg/kg/day relative to control
Method in brief: (§1)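 Drug mixed into diet, fed ad libitum for 8 days to groups of six male Sprague–Dawley rats on a cholesterol diet. Serum Apo A-I measured by SDS–polyacrylamide gel electrophoresis or by rat competition ELISA. Reported as % change versus untreated controls, with significance set at p < 0.05.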

Rattus norvegicus [2] = experiment: Weight gain in cholesterol-fed male rats at 82 mg/kg/day relative to control
Method in brief: (§2)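 Groups of six male Sprague–Dawley rats on a cholesterol diet received the compound in the diet, ad libitum, over 8 days. Body weight gain is reported as % change relative to untreated controls.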

Rattus norvegicus [3] = experiment: Increase of HDL level in cholesterol-fed male rats by FPLC method at 82 mg/kg/day relative to control
Method in brief: (§3)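 Groups of six male Sprague–Dawley rats on a cholesterol diet received drug in the diet, ad libitum, for 8 days. Serum lipoproteins separated by FPLC, adapted for robotic automation, and cholesterol quantitated enzymatically by colorimetry. HDL given as % change versus untreated controls, with significance set at p < 0.05.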

Rattus norvegicus [4] = experiment: Triglyceride level in cholesterol-fed male rats at 82 mg/kg/day relative to control
Method in brief: (§4)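 Male Sprague–Dawley rats on a cholesterol diet, in groups of six, received the compound in the diet ad libitum for 8 days. Serum triglycerides are expressed as % change relative to untreated controls, with significance at p < 0.05 versus controls.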

Rattus norvegicus [5] = experiment: Increase of total cholesterol level in cholesterol-fed male rats at 82 mg/kg/day relative to control
Method in brief: (§5)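 Dietary (ad libitum) dosing of groups of six male Sprague–Dawley rats on a cholesterol diet for 8 days. Serum total cholesterol was quantitated enzymatically by a colorimetric method and expressed as % change relative to untreated controls, with significance at p < 0.05.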

Rattus norvegicus [6] = experiment: Increase of HDL level in cholesterol-fed male rats by ultracentrifugation method at 82 mg/kg/day relative to control
Method in brief: (§6)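 Compound given in the diet, ad libitum, to groups of six male Sprague–Dawley rats on a cholesterol diet for 8 days. Serum lipoproteins were separated by classical ultracentrifugation, and HDL cholesterol was quantitated by an enzymatic colorimetric method. Results are reported as % change relative to untreated controls, with significance at p < 0.05 versus controls.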

Rattus norvegicus [7] = experiment: Increase of HDL level in cholesterol-fed male rats by FPLC method at 71 mg/kg/day relative to control; method in brief: as §3
Rattus norvegicus [8] = experiment: Increase of total cholesterol level in cholesterol-fed male rats at 71 mg/kg/day relative to control; method in brief: as §5
Rattus norvegicus [9] = experiment: Increase of HDL level in cholesterol-fed male rats by ultracentrifugation method at 71 mg/kg/day relative to control
Method in brief: (§7)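 Cholesterol-fed male Sprague–Dawley rats, six per group, given drug in the diet ad libitum for 8 days. Serum lipoproteins separated by classical ultracentrifugation and HDL cholesterol measured by an enzymatic colorimetric method. Expressed as % change versus untreated controls, with significance set at p < 0.05.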

Rattus norvegicus [10] = experiment: Weight gain in cholesterol-fed male rats at 71 mg/kg/day relative to control; method in brief: as §2
Rattus norvegicus [11] = experiment: Triglyceride level in cholesterol-fed male rats at 71 mg/kg/day relative to control; method in brief: as §4
Rattus norvegicus [12] = experiment: Increase of HDL level in cholesterol-fed male rats by ultracentrifugation method at 73 mg/kg/day relative to control; method in brief: as §6
Rattus norvegicus [13] = experiment: Increase of HDL level in cholesterol-fed male rats by FPLC method at 73 mg/kg/day relative to control; method in brief: as §3
Rattus norvegicus [14] = experiment: Weight gain in cholesterol-fed male rats at 73 mg/kg/day relative to control; method in brief: as §2
Rattus norvegicus [15] = experiment: Triglyceride level in cholesterol-fed male rats at 73 mg/kg/day relative to control; method in brief: as §4
Rattus norvegicus [16] = experiment: Increase of total cholesterol level in cholesterol-fed male rats at 73 mg/kg/day relative to control; method in brief: as §5
Rattus norvegicus [17] = species: Rattus norvegicus; experiment: Increase in liver enzyme Aspartate aminotransferase; set-up: concentration or dose not given beside the values
Rattus norvegicus [18] = experiment: Increase of Apolipoprotein A-I level in cholesterol-fed male rats at 73 mg/kg/day relative to control; method in brief: as §1
Rattus norvegicus [19] = species: Rattus norvegicus; experiment: Increase in liver enzyme Alanine aminotransferase
Rattus norvegicus [20] = experiment: Increase of HDL level in cholesterol-fed male rats by FPLC method at 81 mg/kg/day relative to control; method in brief: as §3
Rattus norvegicus [21] = experiment: Increase of HDL level in cholesterol-fed male rats by ultracentrifugation method at 81 mg/kg/day relative to control; method in brief: as §6
Rattus norvegicus [22] = experiment: Increase of total cholesterol level in cholesterol-fed male rats at 81 mg/kg/day relative to control; method in brief: as §5
Rattus norvegicus [23] = experiment: Triglyceride level in cholesterol-fed male rats at 81 mg/kg/day relative to control; method in brief: as §4
Rattus norvegicus [24] = experiment: Weight gain in cholesterol-fed male rats at 81 mg/kg/day relative to control; method in brief: as §2
Rattus norvegicus [25] = experiment: Increase of Apolipoprotein A-I level in cholesterol-fed male rats at 81 mg/kg/day relative to control; method in brief: as §1
Rattus norvegicus [26] = experiment: Increase of total cholesterol level in cholesterol-fed male rats at 70 mg/kg/day relative to control; method in brief: as §5
Rattus norvegicus [27] = experiment: Increase of HDL level in cholesterol-fed male rats by ultracentrifugation method at 70 mg/kg/day relative to control; method in brief: as §7
Rattus norvegicus [28] = experiment: Increase of Apolipoprotein A-I level in cholesterol-fed male rats at 70 mg/kg/day relative to control; method in brief: as §1
Rattus norvegicus [29] = experiment: Weight gain in cholesterol-fed male rats at 70 mg/kg/day relative to control; method in brief: as §2
Rattus norvegicus [30] = experiment: Triglyceride level in cholesterol-fed male rats at 70 mg/kg/day relative to control; method in brief: as §4
Rattus norvegicus [31] = experiment: Increase of HDL level in cholesterol-fed male rats by FPLC method at 70 mg/kg/day relative to control; method in brief: as §3
Rattus norvegicus [32] = experiment: Weight gain in cholesterol-fed male rats at 88 mg/kg/day relative to control; method in brief: as §2
Rattus norvegicus [33] = experiment: Increase of HDL level in cholesterol-fed male rats by FPLC method at 88 mg/kg/day relative to control; method in brief: as §3
Rattus norvegicus [34] = experiment: Triglyceride level in cholesterol-fed male rats at 88 mg/kg/day relative to control; method in brief: as §4
Rattus norvegicus [35] = experiment: Increase of HDL level in cholesterol-fed male rats by ultracentrifugation method at 88 mg/kg/day relative to control; method in brief: as §6
Rattus norvegicus [36] = experiment: Increase of Apolipoprotein A-I level in cholesterol-fed male rats at 88 mg/kg/day relative to control; method in brief: as §1
Rattus norvegicus [37] = experiment: Increase of total cholesterol level in cholesterol-fed male rats at 88 mg/kg/day relative to control; method in brief: as §5

Work on `Cc1ccc(Cl)cc1N/C(S)=N/C(C)C(C)(C)C` (centres undefined) yielded an Activity (Rattus norvegicus [1]) of 34%, an Activity (Rattus norvegicus [2]) of -24% and an Activity (Rattus norvegicus [3]) of 109%. It also gave an Activity (Rattus norvegicus [4]) of -35%, an Activity (Rattus norvegicus [5]) of 15% and an Activity (Rattus norvegicus [6]) of 93%.

Compound `CCC/N=C(\S)Nc1cc(C)ccc1OC` has an Activity (Rattus norvegicus [7]) of 63%, an Activity (Rattus norvegicus [8]) of 71% and an Activity (Rattus norvegicus [9]) of 84%. It also gave an Activity (Rattus norvegicus [10]) of -16% and an Activity (Rattus norvegicus [11]) of -38%.

For `CC/N=C(\S)Nc1cc(Cl)ccc1C`, the Activity (Rattus norvegicus [12]) was 110%, the Activity (Rattus norvegicus [13]) was 215% and the Activity (Rattus norvegicus [14]) was -107%. It also gave an Activity (Rattus norvegicus [15]) of -64%, an Activity (Rattus norvegicus [16]) of 32% and an Activity (Rattus norvegicus [17]) of 162%. For the same compound, the Activity (Rattus norvegicus [18]) was 27% and the Activity (Rattus norvegicus [19]) was 81%.

In the case of `CCC(C)(C)/N=C(\S)Nc1cc(Cl)ccc1C`, the Activity (Rattus norvegicus [20]) is reported as 39%, the Activity (Rattus norvegicus [21]) is reported as 55% and the Activity (Rattus norvegicus [22]) is reported as -10%. The Activity (Rattus norvegicus [23]) was -14%, the Activity (Rattus norvegicus [24]) was 15% and the Activity (Rattus norvegicus [25]) was 64%.

Work on `CCC/N=C(\S)Nc1cc(Cl)ccc1CC` yielded an Activity (Rattus norvegicus [26]) of 28%, an Activity (Rattus norvegicus [27]) of 101% and an Activity (Rattus norvegicus [28]) of 43%. It also gave an Activity (Rattus norvegicus [29]) of -33%, an Activity (Rattus norvegicus [30]) of -61% and an Activity (Rattus norvegicus [31]) of 369%.

For `Cc1ccc(Cl)cc1/N=C(\S)NCC(C)(C)C`, the Activity (Rattus norvegicus [32]) was 7%, the Activity (Rattus norvegicus [33]) was 196% and the Activity (Rattus norvegicus [34]) was -66%. For the same compound, the Activity (Rattus norvegicus [35]) was 122%, the Activity (Rattus norvegicus [17]) was 49% and the Activity (Rattus norvegicus [36]) was 89%. It also gave an Activity (Rattus norvegicus [37]) of 3% and an Activity (Rattus norvegicus [19]) of 111%.
